High-throughput results (PubChem BioAssay)
CXCR6 block: blocks human CXCR6 beta-arrestin recruitment; O00574; inhibition, % at 20 µM; actives 0.36% (n = 360,000); CHO-K1 PathHunter CXCR6 beta-arrestin, luminescence; in the data active means inhibition above about 34%, passing the limit was not always enough;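 further: antagonist mode with CXCL16 agonist at 10 nM final; 0% = 10 nM CXCL16 with DMSO and 100% = unstimulated wells without agonist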
EBI2 antag: antagonists of human EBI2 receptor; EBI2 beta-arrestin recruitment, luminescence, 7a,25-OHC stimulated; inhibition, % at 5 µM; actives 0.81% (n = 360,000); AID 651636; in the data active means inhibition above about 38%;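 further: enzyme fragment complementation signal reports receptor beta-arrestin coupling in cells; 0% = agonist plus DMSO wells and 100% = wells without agonist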
CCR6 antagonist: CCR6 (human) receptor antagonism. P51684. CHO-K1 CCR6 PathHunter beta-arrestin, luminescence, CCL20-stimulated. inhibition, % at 20 µM. actives 0.49% (n = 340,000);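 active means compounds whose inhibition of the agonist-driven luminescence signal at 20 µM reaches about 50%, limit read from the data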;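 further: cells stimulated with CCL20 at 14 nM final; plate controls were DMSO with CCL20 for no effect and DMSO without agonist for full effect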
APJ ag: activates the human apelin receptor APJ | actives 0.11% (n = 330,000) | CHO-K1 APJ PathHunter beta-arrestin, luminescence; 0% DMSO wells, 100% apelin | activation, % at 20 µM;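 active means activation more than six SD over the plate average, tested at 20 µM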;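 further: 0% = DMSO alone and 100% = apelin-13 at 10 nM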
Target sequence (P35414 whole entry, looked up): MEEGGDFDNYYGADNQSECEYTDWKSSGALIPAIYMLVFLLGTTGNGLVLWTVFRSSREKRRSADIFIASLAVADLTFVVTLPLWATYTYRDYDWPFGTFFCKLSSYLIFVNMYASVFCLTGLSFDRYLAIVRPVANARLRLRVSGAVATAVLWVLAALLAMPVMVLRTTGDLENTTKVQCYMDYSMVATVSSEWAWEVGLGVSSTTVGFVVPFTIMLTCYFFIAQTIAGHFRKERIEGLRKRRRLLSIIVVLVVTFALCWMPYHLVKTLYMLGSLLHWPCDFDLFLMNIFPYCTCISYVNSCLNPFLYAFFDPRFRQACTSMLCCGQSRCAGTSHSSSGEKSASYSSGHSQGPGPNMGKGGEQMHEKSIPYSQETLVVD
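assay system = CHO-K1 APJ beta-arrestin complementation cell line | input = cell density 1000 per well | dosing = compound 20 µM once, DMSO 1% | timing = compound 90 min 25 °C, reagent 1 h | measured by = luminescence from split beta-galactosidase complementation, Galacton Star/Emerald II substrate | read-out basis = APJ agonist activity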
APJ antag: blocks the human apelin receptor APJ; P35414; inhibition, % at 20 µM; actives 0.32% (n = 330,000); AID 2521; CHO-K1 APJ beta-arrestin complementation, luminescence;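 active means inhibition above about 40% at 20 µM, limit read from the data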;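 further: cells challenged with 10 nM apelin-13 agonist together with compound; plate controls were apelin-13 plus DMSO wells for no effect and DMSO wells lacking apelin-13 for full effect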
EBI2 conf: confirmation of human EBI2 receptor antagonists; actives 29% (n = 2,400); shares compounds with EBI2 antag; inhibition, % at 5 µM; EBI2 beta-arrestin luminescence, 7a,25-OHC antagonism;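 active means inhibition of at least 50%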
EBI2 agonist: activates EBI2, counter-screen for EBI2 antagonists. shares compounds with EBI2 antag. EBI2-expressing cells, agonist mode, luminescence, 60 min; 0% vehicle, 100% 7α,25-dihydroxycholesterol control. activation, % at 5 µM. 2,400 tested, under 10 active. AID 652000;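 active means activation of at least 50%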
bGal counter: counter-screen for EBI2 antagonists: E. coli beta-galactosidase inhibition | purified beta-galactosidase, luminescent Galacton Star, 15 min | actives 1% (n = 2,400) | shares compounds with EBI2 antag | inhibition, % at 5 µM | AID 652176;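 active means replicate-average signal at least 3 plate SD below neutral wells, shown as high inhibition, flagging enzyme-inhibiting false positives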;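 further: 0% = DMSO wells with enzyme and 100% = wells lacking enzyme; higher means stronger loss of beta-gal luminescence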
An asterisk follows results filed as active; · = no result given. In the library only some 1.5% were active in any assay of this set; here they are far more common.

SMILES	CXCR6 block	EBI2 antag	CCR6 antagonist	APJ ag	APJ antag	EBI2 conf	EBI2 agonist	bGal counter
COc1ccc([N+](=O)[O-])cc1NC(=S)NC(C)=O	4.0	-4.0	12.2	-2.1	15.9	·	·	·
CCc1ccc(C(=O)/C=C/c2ccc([N+](=O)[O-])o2)cc1	2.2	15.8	31.8	0.9	-38.5	·	·	·
CCOc1ccc(N2CC(C(=O)Nc3ccc(S(=O)(=O)NCC4CCCO4)cc3)CC2=O)cc1 (stereo unspecified)	-13.1	51.2*	-0.7	-0.3	4.5	27.3	0.9	7.2
C[C@@H]1CN([C@@H](C)CO)S(=O)(=O)c2ccc(-c3ccc(C#N)cc3)cc2O[C@@H]1CN(C)Cc1ccccn1	3.3	-2.3	·	·	·	·	·	·
C=CCOc1ccc(C2C(C(=O)c3ccco3)=C(O)C(=O)N2CCCN(CC)CC)cc1 (stereo unspecified)	-6.3	-9.2	-11.4	10.3	11.5	·	·	·
CCn1c(O)c(/C=C2\C=Nc3ccccc32)sc1=Nc1ccccc1	6.2	52.9*	2.1	1.6	-1.5	37.5	0.5	1.8
CSc1ccc(/C=N/NC(=O)CN2CCN(Cc3ccccc3Cl)CC2)cc1	-5.8	60.9*	7.7	-0.6	0.4	45.7	0.6	5.5
O/N=C(/CCc1ccccc1)c1ccc2c(c1)OCCO2	-1.9	8.4	12.9	-4.9	3.7	·	·	·
O=C(NC1CCCC1)C1CCN(C(=O)c2ccc(-c3ccccc3)cc2)CC1	-3.9	49.4*	-1.4	-2.2	6.0	38.8	-1.3	-8.9
O=C(COc1ccc(Cl)cc1)N1CCN(S(=O)(=O)c2cc(F)ccc2F)CC1	-3.6	86.7*	·	·	·	68.1*	1.6	5.2
COc1cccc(-c2cc(C(=O)N3CCN(Cc4ccc5c(c4)OCO5)CC3)on2)c1	-1.7	70.2*	2.8	-5.1	-44.6	54.0*	-0.2	-11.1
CN(C)c1ccc(C(=O)NC2(N3CCC3=O)CCCC2)cc1	-4.0	2.8	5.3	-2.7	-4.6	·	·	·
COc1ccc(S(=O)(=O)N2CCN(CCOc3ccc(Br)cc3)CC2)cc1OC	-0.6	58.2*	4.5	-0.7	12.0	16.1	0.1	-13.7
COc1ccc(NC(=O)N2CCN(c3ccc([N+](=O)[O-])cc3)CC2)cc1	-8.1	62.3*	-4.4	-2.5	2.3	40.6	2.1	10.7
CCN(CCO)c1ncnc2onc(-c3ccc(F)cc3)c12	5.0	-10.8	0.0	-0.8	12.8	·	·	·
CC(=O)c1cccc(CN2CCCCC2C(=O)Nc2ccc(Oc3ccccc3)nc2)c1 (stereo unspecified)	-15.2	70.7*	14.7	8.0	3.5	48.8	0.5	7.8
CCCCCN(C(=O)COC(=O)c1ccc(C)cc1)c1c(N)n(CCCC)c(=O)[nH]c1=O	0.7	-6.8	12.1	-4.6	-1.5	·	·	·
COc1ccc2cc(C(=O)N3CCN(Cc4ccc5c(c4)OCO5)CC3)[nH]c2c1	-9.0	85.6*	13.5	-0.7	-16.6	58.9*	0.4	6.3
CC1(C(=O)Nc2cccc(OC(F)(F)F)c2)Cc2c(-c3ccc4c(c3)OCO4)ccnc2O1 (stereo unspecified)	-0.7	-1.7	·	·	·	·	·	·
COc1ccc(N2CCN(C(=O)c3ccc4c(c3)CC(c3ccccc3)OC4=O)CC2)cc1 (stereo unspecified)	5.3	91.3*	8.8	-9.0	21.2	78.4*	-0.4	5.9
CC(C)C[C@@H](CN1CCC[C@@H]1CN1C(=S)NC[C@@H]1Cc1ccc(O)cc1)N1C[C@H](Cc2ccc(O)cc2)N(CCc2ccccc2)C1=S	1.4	74.0*	·	·	·	18.8	0.1	-11.3
O=C(/C=C/c1cccc(F)c1)c1ccc(N2CCOCC2)cc1	9.5	58.2*	26.6	-4.6	-0.4	37.5	0.3	2.9
O=C(/C=C/c1ccc(Cl)cc1)N1CCN(c2ccc(Cl)cc2[N+](=O)[O-])CC1	1.1	97.8*	14.9	-4.1	3.0	79.8*	-0.2	10.0
Cc1ccc(C)c(OCCC(=O)N2CCN(S(=O)(=O)c3cc(F)ccc3F)CC2)c1	4.0	46.0*	0.4	-3.5	4.1	32.2	4.1	4.9
